This is an account of results in PubChem BioAssay AID651647 (Sanford-Burnham Center for Chemical Genomics, 2012).

The structures appear in SMILES notation. Hit rate of the full screen: of about 360,000 compounds, about 220 (0.061%) were called active.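 Rule for the calls: active = GFP/RFP ratio change of at least 30% with cell ATP level not reduced by more than half and red fluorescence within 50% of control; inactive = the rest, inconclusive results apart.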 For the sample, actives were picked, then their nearest neighbours and some compounds at random.

The test concerns the target Matrix metalloproteinase-14 (Homo sapiens) (UniProt P50281). The test is described as follows: MT1-MMP activation inhibitors, cellular reporter – HT1080 RFP-PRO-GFP cells, GFP/RFP fluorescence, primary screen (AID 651647). To be noted: overnight, at 20 µM, stronger effect = higher value, percent of plate control window, DMSO zero. Summed up: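 Assay system: HT1080 RFP-PRO-GFP cells | Dosing: 20 µM single dose, 1% DMSO | Incubation: Cells overnight before dosing, compound overnight, 37 °C, 5% CO2 | Evaluation: GFP/RFP fluorescence ratio | Control set: DMSO-only wells and HT1080 RFP-L50D-GFP cell wells as references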
With `O=C(c1ccco1)N1CCN(C(=O)C2CC(c3ccc(F)cc3)=NO2)CC1` (stereo not drawn), the GFP/RFP ratio change is 1.83% (inactive).
`C[C@@H](CN1CCC[C@H]1CN1C(N)=NC[C@@H]1Cc1ccccc1)N1C[C@@H](Cc2ccccc2)N(CCCC2CCCC2)C1=N`: the GFP/RFP ratio change is 1.74% (inactive).
As for `COC(=O)C(NS(=O)(=O)c1ccc(F)cc1)c1ccccc1` (stereo not drawn), the GFP/RFP ratio change was 0.566% (inactive).
As to `COC(=O)CN1C(=O)[C@H]2[C@@H](/C=C/c3ccccc3)N3C(=O)CN(Cc4ccccc4)C(=O)[C@@]3(Cc3ccccc3)[C@H]2C1=O`, the GFP/RFP ratio change was 2.05% (inactive).
Consider `Cc1noc(COc2ccccc2OCc2onc(C)c2Cl)c1Cl`, for which the GFP/RFP ratio change was -3.96% (inactive).
Turning to `COc1ccc(NC2CCCN(C(=O)c3ccccc3-c3ncc[nH]3)C2)cc1` (stereo not drawn), the GFP/RFP ratio change is 3.89% (inactive).
In the case of `COc1cc(C2C(N3C(=O)c4ccccc4C3=O)C(=O)N2c2ccc(C)c(C)c2)cc(OC)c1OC` (stereo not drawn), the GFP/RFP ratio change was 4.49% (inactive).
In the case of `O=C(COc1ncnc2c(Cl)cc(Cl)cc12)N1CCN(S(=O)(=O)c2ccccc2)CC1`, the GFP/RFP ratio change was -1.19% (inactive).
For `O=S1(=O)CCOC[C@H](Cc2ccccc2)N1Cc1ccccc1Br`, the GFP/RFP ratio change is -1.83% (inactive).
For the compound `CC1(C)CC(=O)C(C2=NC(C)(C)Cc3ccccc32)=C(O)C1`, the GFP/RFP ratio change is -1.97% (inactive).
For `Cc1cc2ccccc2n1CCNC(=O)COc1ccc2ccccc2c1` the value was 30.8% (active); for `CC1(C)CC(O)C(CCC(O)c2ccccc2)C(C)(C)N1` (stereo not drawn), -4.83% (inactive); for `O=C1CCC(C(=O)N2CCC(O)(c3ccccc3)CC2)CN1CCc1ccccc1` (stereo not drawn), -2.93% (inactive).
For `CCN(CC)C(=O)N1CCN(C(=O)c2ccc(C)cn2)CC1` the value was 4.93% (inactive); for `CN(C)c1ccc(C=NCCc2ccc(S(N)(=O)=O)cc2)cc1`, 3.81% (inactive).
As for `O=C(NNc1c2ccccc2nc2ccccc12)c1cc2ccccc2cc1O`, the GFP/RFP ratio change was 55.7% (active).
Turning to `C/C(=N\c1nc2ccccc2n1C)c1cc(Cl)ccc1O`, the GFP/RFP ratio change is 1.93% (inactive).
As to `CC(C)CC(O)C1CCN(C(=O)CCc2nnc(-c3ccc4c(c3)OCO4)o2)CC1` (stereo not drawn), the GFP/RFP ratio change was 1.69% (inactive).
For `COc1ccc(C(=O)CN2C(=O)NC(C)(c3ccc(C)cc3)C2=O)cc1OC` (stereo not drawn) the value was 5.51% (inactive); for `CC(C)(C)Cc1c(C2CCCCC2)nc2ccc(Br)cn12`, -6.01% (inactive); for `CC1(C)CC(=O)C(N=Nc2ccc(S(=O)(=O)N3CCCCCC3)cc2)=C(O)C1`, 3.46% (inactive).
For the compound `CC(=O)c1nn(-c2ccc(C)cc2)cc1C(=O)c1cccc(Br)c1`, the GFP/RFP ratio change is 0.8% (inactive).
For `Cc1ccc2c(c1)N(CC(=O)NCCCN1CCCCC1)C(=O)c1cccnc1O2` the value was 1.06% (inactive); for `CC(Sc1nc2cc(Cl)ccc2s1)C(=O)Nc1ccc2c(c1)OCO2` (stereo not drawn), 3.37% (inactive); for `CC[N+]1(CC)CC2=Cc3ccccc3CC2C1` (stereo not drawn), 0.892% (inactive).
On to `CCOC(=O)c1c(NC(=O)CCCN2CCOCC2)sc2c1CC(C)(C)OC2`, for which the GFP/RFP ratio change was -2.69% (inactive).
Turning to `COC(=O)C1C(=O)CC(C)(O)C(C(=O)OC)C1c1ccc2c(c1)OCO2` (stereo not drawn), the GFP/RFP ratio change is 19% (inactive).
Turning to `COc1ccc(C)cc1Nc1nc(-c2c(C)[nH]c3ccccc23)cs1`, the GFP/RFP ratio change is 47.3% (active).
Regarding `CC(=O)c1c(O)cc2n(c1=O)-c1ccc(Cl)cc1C2(C)C`, the GFP/RFP ratio change is -5.09% (inactive).
For `O=C(CP(=O)(c1ccccc1)c1ccccc1)N1CCOCC1` the value was 1.97% (inactive).
As for `CN(C)CCCn1c(SCc2ccc(Cl)cc2)nnc1-c1ccncc1`, the GFP/RFP ratio change is 1.22% (inactive).
`COCCCNC(=O)CN1C(=O)CSc2ccc(S(=O)(=O)N3CCOCC3)cc21`: the GFP/RFP ratio change is -2.33% (inactive).
With `C[C@@H]1CN([C@@H](C)CO)C(=O)c2cc(Br)cnc2O[C@@H]1CN(C)C(=O)C1CCCCC1`, the GFP/RFP ratio change was 5.19% (inactive).
